Screens (PubChem BioAssay)
NALP1 yeast inh = inhibitors of NALP1 inflammasome in yeast. S. cerevisiae NALP1/ASC/caspase-1 growth, X-gal OD620, 72 h. AID 2071. actives 0.61% (n = 280,000). inhibition, % at 10 µM; in the data active = inhibition mostly above about 24%, no sharp cut-off; inactive = mostly below about 32%
ATG4B inhibitor = ATG4B (human) cysteine protease inhibition | Q9Y4P1 | inhibition, % at 8.33 µM | actives 0.51% (n = 340,000) | ATG4B cleavage of LC3-PLA2, NBD-HPC fluorescence, 1 h | AID 504462; in the data active = inhibition above about 40%
Target sequence (Q9Y4P1 whole entry, looked up): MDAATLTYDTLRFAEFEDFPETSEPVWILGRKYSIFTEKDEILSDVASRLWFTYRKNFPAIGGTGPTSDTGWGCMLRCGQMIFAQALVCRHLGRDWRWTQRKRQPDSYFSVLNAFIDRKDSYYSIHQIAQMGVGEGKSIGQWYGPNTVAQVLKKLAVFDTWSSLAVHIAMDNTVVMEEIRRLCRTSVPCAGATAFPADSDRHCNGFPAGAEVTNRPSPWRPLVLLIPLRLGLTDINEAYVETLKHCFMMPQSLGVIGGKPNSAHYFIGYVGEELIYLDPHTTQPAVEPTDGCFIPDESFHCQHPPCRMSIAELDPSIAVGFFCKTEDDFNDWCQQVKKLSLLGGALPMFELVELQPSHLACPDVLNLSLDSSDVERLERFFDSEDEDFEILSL
Calb FLC = affects C. albicans growth with fluconazole; C. albicans CaCi-2 + fluconazole, Alamar Blue growth, 48 h; actives 0.57% (n = 300,000); growth inhibition, % (concentration not given with the values);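 active = growth inhibition above about 58% in most replicates, limit read from the data, passing the limit was not always enough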;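 also: all wells also contain fluconazole at 8 µg/ml as a sub-toxic cotreatment; 0% = median of DMSO wells and 100% = median of geldanamycin control wells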
ALR inh = inhibitors of human sulfhydryl oxidase ALR; purified ALR, DTT oxidation, H2O2 HRP-luminol luminescence; inhibition, % (concentration not given with the values); P55789; actives 3.8% (n = 290,000);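 active = mean replicate inhibition above about 79%, with every replicate also reaching it, limit read from the data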
Target sequence (P55789 whole entry, looked up): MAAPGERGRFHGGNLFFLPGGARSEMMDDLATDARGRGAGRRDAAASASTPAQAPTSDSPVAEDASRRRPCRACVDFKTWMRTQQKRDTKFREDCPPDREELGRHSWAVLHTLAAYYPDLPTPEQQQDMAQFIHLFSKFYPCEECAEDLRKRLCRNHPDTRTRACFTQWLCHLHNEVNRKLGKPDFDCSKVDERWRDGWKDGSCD
NLRP3 yeast inh = blocks the NALP3 inflammasome reconstituted in yeast; Yeast reconstituted NLRP3/ASC/caspase-1, beta-gal luminescence, 24 h; inhibition, % at 10 µM; actives 0.39% (n = 330,000);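 active = inhibition of 50% or more; inactive = inhibition below 50%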;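 also: plate controls were induced DMSO wells for no effect and uninduced yeast grown without galactose for full effect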
UCH37 inh = blocks the human deubiquitinase UCH37; Q9Y5K5; AID 588478; actives 0.33% (n = 330,000); inhibition, % (no concentration beside the values); purified proteasome/UCH37, Ub-AMC cleavage fluorescence;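 active = mean inhibition over replicate wells above about 20%, limit read from the data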;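 also: 0% = compound-free wells with enzyme and 100% = wells lacking proteasome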
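Signal – fluorescence, ex 355 nm, em 460 nm · System – Proteasome-bound UCH37 · Input – 0.15 nM proteasome as dispensed · Timing – 30 min preincubation with enzyme, 25 min cleavage at room temperature · Read-out basis – percent inhibition of cleavage signal versus uninhibited and no-proteasome wells · Medium – Tris-HCl pH 7.4 with ATP-MgCl2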
Numbers without * were called inactive; i = inactive; u = inconclusive; x = no result given. Sampled rows, rich in hits. Any-hit rate of the full collection: about 4.8%.

SMILES	NALP1 yeast inh	ATG4B inhibitor	Calb FLC	ALR inh	NLRP3 yeast inh	UCH37 inh
CCOC(=O)Nc1ccc2c(c1)N(C(=O)CCN1CCN(C)CC1)c1ccccc1S2	10	-11	-5	1	13	5
O=C(CCC(=O)Nc1cccc2ccccc12)NN=Cc1ccco1	x	x	x	x	x	0
COc1cc(C)c(S(=O)(=O)N2CCN(C)CC2)cc1C	17	-6	-5	-1	13	-1
COc1ccc(CNc2ccc(C)cc2)cc1Br	3	-4	4	x	7	0
COc1cc(C=NNC(=O)c2csc3c2CCCC3)ccc1OCCN1CCOCC1	x	x	x	x	x	6
Cc1ccc(C(=O)NN=Cc2cc(C)n(-c3ccc(Br)cc3)c2C)cc1[N+](=O)[O-]	x	x	x	x	x	0
S=C(Nc1ccc2nsnc2c1)NC1CCCCC1	17	5	-16	-16	9	4
Cc1ccc(S(=O)(=O)N(CC(=O)Nc2ccccc2C(=O)O)c2cccc(Cl)c2C)cc1	28	26	-6	97*	1	-3
COc1cccc(-c2nc(CS(=O)(=O)CC(=O)Nc3ccccc3Cl)c(C)o2)c1	14	14	0	87*	15	2
COC(=O)c1ccc2c(c1)C(C)(C)C(/C=C/c1ccc(O)cc1)=[N+]2C	52*	3	-21	93*	25	i
CC[n+]1c(/C=C/C=C/N(C(C)=O)c2ccccc2)sc2ccccc21	-8	-69	89*	50	11	6
CN(C)/C=N/c1sc2c(c1C#N)CCCC2	21	-2	56	100*	32	x
COc1cc(C2CC(c3ccccc3)=NN2c2ccccc2)ccc1OCC(=O)O (stereo not given)	9	4	-5	99*	13	i
CCOC(=O)c1ccc(N2Cc3ccccc3C2=N)cc1	40*	0	3	-2	3	5
O=C(CN1C(=O)NC2(CCCC2)C1=O)Nc1ccccc1N1CCCC1	8	-1	5	99*	17	1
CCC(=O)N1CCc2cc(S(=O)(=O)CCC(=O)Nc3cccc(F)c3)ccc21	36	-10	0	98*	17	1
O=S(=O)(NCCO)c1ccc2c(c1)Cc1cc(S(=O)(=O)NCCO)ccc1-2	19	-6	5	-21	13	2
COc1ccc(-c2nn(CCC(=O)O)cc2CCC(=O)O)cc1	27	6	-1	-4	17	2
Cc1ccc(NC2CCCN(C(=O)CCC3=NNC(=O)CC3)C2)cc1C (stereo not given)	13	27	-4	98*	-8	3
CCCCn1c(N)c(N(CCOC)C(=O)COC(=O)COc2cc(C)ccc2Cl)c(=O)[nH]c1=O	x	4	-1	x	12	5
O=C(O)CCn1cc(-c2ccc(Cl)cc2)nc1-c1ccncc1	x	-4	x	77*	6	0
COc1ccccc1CNc1ccc(N2CCCCC2)cc1	-2	0	-22	98*	34	-1
CC1(C)CC(=O)c2cc(C(=O)NNc3ccccc3)c(=O)n(-c3ccccc3)c2C1	-21	9	u	98*	24	5
COc1ccccc1C(=O)Nc1ccc(NC(=O)C2CCCCC2)nc1	5	-2	4	x	29	1
Cc1cccc(N/N=C2/COC(C)(C)CC2=O)c1	20	5	-47	93*	-1	x
SMILES	NALP1 yeast inh	ATG4B inhibitor	Calb FLC	ALR inh	NLRP3 yeast inh	UCH37 inh
O=C(CSc1nc2[nH]c(=O)cc(O)c2s1)Nc1ccc(Cl)c(C(F)(F)F)c1	x	-3	x	99*	6	5
CCOc1ccc(C(C)=NNC(=O)Cc2ccccc2)cc1	x	x	x	x	x	0
O=C(O)c1[nH]c2ccccc2c1NS(=O)(=O)c1ccc(F)cc1	21	-8	x	94*	1	-3
CC(NC(=O)Cc1cccs1)C(c1cccs1)N1CCN(c2ccccc2)CC1 (stereo not given)	x	0	-1	96*	-1	2
Cc1ccc2cc(CCl)c(Cl)nc2c1	x	9	-8	98*	8	6
O=C(O)COc1ccccc1C=NNC(=O)CSc1nc2ccccc2n1Cc1ccc(Cl)cc1	x	x	x	x	x	2
COC(=O)c1ccc(NC(=O)Cc2ccccc2)cc1	9	1	-8	-1	33	3
O=C(COC(=O)CCC(=O)c1ccc(F)cc1)NCCc1ccccc1	x	-9	x	-1	17	1
COc1ccc(NC(C)C(=O)NN=Cc2ccccc2OCc2ccc(Br)cc2)cc1 (stereo not given)	x	x	x	x	x	2
CC(=NNC(=O)c1ccccn1)c1ccc(O)cc1	x	x	x	x	x	5
COc1cc(CNc2ccc(N3CCOCC3)cc2)cc(Br)c1OC	12	3	3	98*	15	x
COc1ccc(N2CCN(C(=O)c3ccc(CS(=O)c4cccc(C)c4)o3)CC2)cc1 (stereo not given)	-12	-8	21	99*	4	0
O=C(NN=Cc1cc(Br)c(O)c(Br)c1)c1ccccc1NS(=O)(=O)c1cccs1	x	5	x	89*	15	-14
CCc1c(C(=O)NNC(=S)Nc2ccc(S(=O)(=O)Nc3ncccn3)cc2)csc1C	-4	5	-4	98*	3	5
CCCNC(=O)C12CCC(C)(c3nc4cc(C)c(C)cc4nc31)C2(C)C (stereo not given)	-15	0	110*	-10	-1	3
COc1cccc(C=Nn2c(-c3ccco3)nc3ccccc3c2=O)c1OC	x	x	x	x	x	1
CC(=NNC(=O)c1cccc(S(=O)(=O)N2CCCC2)c1)c1cccs1	x	x	x	x	x	3
COc1cccc(C=Nc2nc3ccccc3n2C)c1O	x	x	x	x	x	4
CC(=NNC(=O)c1cccc(Br)c1)c1cccnc1	x	x	x	x	x	1
CCn1c(CNc2ccc(C)cc2)nnc1SCC(=O)NCc1ccccc1	4	2	-3	86*	3	5
NNC(=O)CCc1nc2ccc(O)cc2[nH]1	-4	0	56	96*	1	x
Cc1c(Cc2ccccc2)c(=O)oc2cc(OCC(=O)N3CCC(C(=O)O)CC3)ccc12	9	-21	-1	93*	-1	-271
CCc1ccc(N2CN=c3sc(=Cc4ccccc4)c(=O)n3C2)cc1	x	x	x	x	x	6
Cc1cc(/C=C2/C(=N)N3C(=NC2=O)SN=C3S(C)(=O)=O)c(C)n1-c1ccccc1F	13	16	-10	91*	12	x
CC(C)C[C@H](NC(=O)N1CCn2c1nc1ccccc12)C(=O)N1CCCCC1	11	-7	-4	0	-4	6
O=C(O)c1cccc(NC(=S)NN=Cc2cccc(O)c2)c1	x	x	x	x	x	4
O=C(NN=Cc1ccco1)c1cccc(N2CCCC2=O)c1	x	x	x	x	x	3
CC1(C)CCc2cc(-c3ccnc(=S)[nH]3)ccc2O1	-4	-6	-7	100*	4	9
CC(=NNC(=O)C12CCC(C)(C(=O)O1)C2(C)C)c1ccccc1O (stereo not given)	x	x	x	x	x	2
O=C(Cc1cc(=O)[nH][nH]1)NN=C/C=C/c1ccccc1	x	x	x	x	x	5
